# Vif inh = blocks HIV Vif function; inhibition, % at 7.49 µM; 0.35% of 340,000 active; HEK293T cells, Vif self-association by quenched fluorescence, imaging, 24 h; in the data active = inhibition above about 50%, passing the limit was not always enough; inconclusive = no clear call, values can overlap the other calls; inactive = below about 31%
# Runt-SMMHC FRET = inhibitors of human RUNX1 Runt domain binding to CBFb-SMMHC | inhibition, % at 20 µM | Cerulean-Runt/Venus-CBFb-SMMHC FRET ratio 530/480, 1 h | 0.74% of 220,000 active | Q01196+Q13951;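 active = mean inhibition across duplicate retests at 20 µM reaching about 50%, limit read from the data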;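 also: inhibitors lower the FRET ratio by blocking Runt binding to CBFb-SMMHC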
# Rce1 inhib = blocks yeast Ras-converting enzyme. Q03530. yeast membranes, quenched prenylated peptide cleavage fluorescence. calls only. 0.27% of 290,000 active;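 active = fall in fluorescence gain of 50% or more versus controls, with final raw signal at or below 3038400; inconclusive = same 50% fall but final raw signal above 3038400; inactive = fall in fluorescence gain under 50%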
# Target sequence (Q03530 whole entry, looked up): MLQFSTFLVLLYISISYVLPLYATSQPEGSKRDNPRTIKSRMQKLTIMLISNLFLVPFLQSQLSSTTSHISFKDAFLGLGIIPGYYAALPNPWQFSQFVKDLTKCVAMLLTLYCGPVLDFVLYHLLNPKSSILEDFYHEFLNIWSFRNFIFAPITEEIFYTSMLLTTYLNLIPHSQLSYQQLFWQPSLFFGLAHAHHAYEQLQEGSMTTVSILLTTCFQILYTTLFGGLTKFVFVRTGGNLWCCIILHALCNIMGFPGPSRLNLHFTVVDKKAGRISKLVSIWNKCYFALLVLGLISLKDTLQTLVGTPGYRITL
# RanGTP-Imp inh = inhibitors of RanGTP-importin-beta interaction, primary screen, biochemical, FRET, CFP-Ran, YFP-importin-beta, homogeneous; cell-free CFP-Ran/YFP-importin-beta FRET ratio; inhibition, % (test concentration not listed); 1.1% of 300,000 active; AID 2216;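 active = more than half of the replicate wells show a fall in the fluorescence ratio signal beyond about 16%, limit read from the data, passing the limit was not always enough; inconclusive = exactly half of the replicate wells pass the set limit; inactive = fewer than half of replicates pass the limit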
# Runt-CBFb FRET = blocks binding of human RUNX1 Runt domain to CBFb; Q01196+Q13951; Cerulean-Runt/Venus-CBFb FRET ratio 530/480, 1 h; inhibition, % at 20 µM; 0.46% of 220,000 active; AID 1496;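 active = inhibition over about 50% at 20 µM in the single-dose screen, limit read from the data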
#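 Assay system: Cerulean-Runt domain fusion protein, energy donor; Signal: fluorescence energy transfer, 422 nm excitation, 530/480 nm emission; Timing: 1 h compound exposure, room temperature; Control set: unlabeled CBFb; Medium: Tris buffer pH 7.5 with salts and BSA; Compound: single test concentration of 20 µM, 1% DMSO final; Probe or stimulus: Venus-CBFb 100 nM.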
# A number is an active result; i = inactive; ? = inconclusive; nt = no result given; + = active, no number. Sampled rows, rich in hits. Any-hit rate of the full collection: about 1.7%.
SMILES,Vif inh,Runt-SMMHC FRET,Rce1 inhib,RanGTP-Imp inh,Runt-CBFb FRET
CCc1ccccc1NC(=O)CN1CCN(CC(=O)Nc2cc(C)ccc2OC)CC1,i,nt,i,i,nt
COC(=O)/C(C#N)=C/c1c(N2CCN(c3ccc(OC)cc3)CC2)nc2c(C)cccn2c1=O,?,nt,i,33.7,nt
COc1ccc(-c2cc(C(F)(F)F)nc(S(=O)(=O)CCCC(=O)Nc3cccnc3Cl)n2)cc1OC,115,i,nt,nt,i
Cc1nnc(N/N=C/c2ccccc2F)n1N,59,nt,i,i,nt
c1ccc(CNc2c3ccccc3nc3ccccc23)cc1,i,nt,i,91,nt
COc1cc2ccccc2cc1C(=O)Nc1sc2c(c1C(N)=O)CCN(C(C)C)C2,i,nt,i,46.7,nt
Clc1cccc(CN2CCc3c([nH]c4ccccc34)C2)c1Cl,i,nt,+,i,nt
COc1ccc(OCCNC(=O)c2ccc(C)cc2)cc1,i,nt,i,i,nt
CC(=O)NC(c1ccccc1)c1nc(-c2ccc3ccccc3c2)cs1 (stereo unspecified),i,nt,nt,nt,nt
C=CCn1c(=O)c2c(nc(-c3ccc(S(=O)(=O)O)cc3)n2C)n(C)c1=O,i,nt,+,i,nt
CCCCOc1ccc(/C(O)=C2/C(=O)C(=O)N(Cc3cccnc3)C2c2ccncc2)c(C)c1 (stereo unspecified),i,i,i,i,i
CSc1ccc(NC(=O)CSc2nc3[nH]c(=O)cc(O)c3s2)cc1,i,nt,nt,nt,nt
CN(C)c1cc(=O)n2c(n1)SCCC2,i,i,i,72,nt
CC1CCCCN1C(=O)C1CCN(S(=O)(=O)c2ccc(-n3cnnn3)cc2)CC1 (stereo unspecified),i,nt,i,i,nt
C[N+]1(C2CCC3CCCC2C3O)CCCC1 (stereo unspecified),i,i,i,i,i
Nc1cccc2c1C(=O)N(CCOc1ccc(F)cc1)C2=O,i,nt,i,26,nt
Cc1nc(NC(=O)c2cccc(-c3cc4ccccc4oc3=O)c2)ccc1Br,i,i,+,i,i
COc1ccc(C2c3c(ncn(CCCO)c3=N)Oc3ccc4ccccc4c32)cc1OC (stereo unspecified),i,i,i,i,i
Cc1csc(NC(=O)c2ccc3nc[nH]c3c2)n1,i,nt,i,i,nt
S=C(S)N1CCCC1,75,nt,nt,nt,nt
NNC(=O)C1C(O)CCC2CN3CCc4c([nH]c5ccccc45)C3CC21 (stereo unspecified),i,nt,nt,nt,nt
COc1ccc(Cl)cc1C(=O)Nc1ccc2c(c1)OCO2,i,i,+,i,i
CCC(=O)N1CCc2cc(OC)c(OC)cc2C1COc1ccc(F)cc1 (stereo unspecified),i,nt,i,i,nt
COC(=O)c1c(C(=O)OC)c(-c2ccccc2)n2c1CS(=O)(=O)C2,nt,i,i,22,i
CCN(Cc1ccccc1)S(=O)(=O)c1ccc(C(=O)N(CCCN(C)C)c2nc3cc(C)cc(C)c3s2)cc1,i,nt,+,?,nt
SMILES,Vif inh,Runt-SMMHC FRET,Rce1 inhib,RanGTP-Imp inh,Runt-CBFb FRET
Cc1ccc(S(=O)(=O)N2CCOCC2)cc1NC(=O)COC(=O)c1cc(=O)[nH]c2ccccc12,i,i,i,26.3,i
COc1ccc2nc(Nc3nc4cc5c(cc4s3)OCO5)sc2c1,i,i,i,i,i
COc1ccc(/C=C/C(=O)NNC(=O)c2ccncc2)c(OC)c1,i,nt,nt,nt,nt
O=C(NCc1ccc(F)cc1)C1CC(=O)N(C2CCCCCCC2)C1 (stereo unspecified),i,nt,i,i,nt
Cc1nn(C)c(C)c1CS(=O)(=O)c1ccccc1,i,i,i,i,i
CCOc1ccc(OCc2cccc(C(=O)N3CCCC3)c2)cc1,53,i,i,i,i
CNC(=O)/C(C#N)=C/c1c(N2CCN(c3ccc(OC)cc3)CC2)nc2c(C)cccn2c1=O,i,nt,i,i,nt
COc1cc(-c2c(C#N)c(N)nc3c2c(C)nn3-c2ccc(C)c(C)c2)cc(OC)c1OC,i,i,+,i,i
COc1ccc(C)cc1NC(=O)CCC(=O)Nc1ccc2nc(N3CCN(C)CC3)cc(C)c2c1,nt,i,+,i,i
Cc1ccc(C(=O)C2=C(O)C(=O)N(CCN3CCOCC3)C2c2ccccn2)o1 (stereo unspecified),nt,i,i,23,i
Cc1cc(OCC(C)C)ccc1/C(O)=C1/C(=O)C(=O)N(Cc2cccnc2)C1c1ccncc1 (stereo unspecified),54,i,i,i,i
O=C(CN1CCN(c2ccc(O)cc2)CC1)Nc1ccc(S(=O)(=O)N2CCCC2)cc1,i,nt,nt,nt,nt
CCCN1C(=O)/C(=C/c2ccc(N3CCCC3)c(C)c2)NC1=S,147,i,i,?,i
Cc1ccc(-c2nc(SCC(=O)N(C)C3CCS(=O)(=O)C3)[nH]c2-c2ccc(C)cc2)cc1 (stereo unspecified),i,i,+,i,i
CCCNC(=O)c1cc(C2CCCN(S(=O)(=O)c3cccc4cccnc34)C2)on1 (stereo unspecified),72.5,nt,nt,nt,nt
COCCCNC(=O)c1c(N)n(-c2cccc(S(N)(=O)=O)c2)c2nc3ccccc3nc12,i,62,i,104,92
CC1CN(S(=O)(=O)c2ccc(C(=O)NCCCn3ccnc3)cc2)CC(C)O1 (stereo unspecified),52.2,i,i,i,i
O=C(O)c1cccc(N2C(=O)C=CC2=O)c1,i,nt,nt,nt,nt
COc1c(Br)cc(Br)cc1/C=C1/C(=O)N=C(N)N1C,96,i,i,i,i
C=CCNC(=O)c1c(N)n(-c2ccc3c(c2)OCO3)c2nc3ccccc3nc12,i,i,i,i,i
CN(Cc1cccc(C(F)(F)F)c1)C(=O)[C@H]1O[C@@H](n2ccc(N)nc2=O)[C@H](O)[C@@H]1O,i,nt,nt,nt,nt
Cc1ccc(OCCC(=O)OCC(=O)NC(=O)c2ccccc2)cc1,i,nt,i,?,nt
CC1(NC(=O)c2cc(Cl)nc3ccccc23)CCS(=O)(=O)C1 (stereo unspecified),i,nt,nt,nt,nt
Cc1ccc(S(=O)(=O)c2cc3c(=O)n4ccccc4nc3n(CCCN3CCOCC3)c2=N)cc1C,i,nt,i,135.4,nt
Fc1ccccc1-c1ccc(/C=N/Nc2nc3ccccc3[nH]2)o1,i,77,i,nt,i
SMILES,Vif inh,Runt-SMMHC FRET,Rce1 inhib,RanGTP-Imp inh,Runt-CBFb FRET
CN(C)CC(C)(C)CNC(=S)NCc1ccc2c(c1)OCO2,i,i,+,i,i
Cc1ccc(CS(=O)(=O)Cc2ccc(C(=O)NCc3cccs3)o2)cc1,i,i,i,i,i
Cc1ccc(SCC(=O)N(C)C2CCS(=O)(=O)C2)cc1 (stereo unspecified),i,i,i,i,i
CCN(CC)C(=O)C(=O)Nc1ccc(OC)c(Cl)c1,i,i,i,i,i
N#C/C(=C\c1c[nH]c2ccccc12)C(=O)Nc1ncc(Cc2ccc(Cl)cc2Cl)s1,i,i,i,46,i
CN1CCc2nc(NC(=O)COc3ccc(C#N)cc3)sc2C1,i,59,i,23,i
CC1=C(C(=O)N2CCOCC2)CC(CC(=O)NCCCCc2ccccc2)C(=O)N1Cc1ccc(C(C)(C)C)cc1 (stereo unspecified),i,nt,nt,nt,nt
O=C(COC(=O)c1cc(S(=O)(=O)N2CCOCC2)ccc1F)c1ccc[nH]1,53.3,i,i,i,i
O=C(c1cc(COc2cccc3cccnc23)on1)N1CCC[C@H]1CO,51,nt,nt,nt,nt
COC(=O)c1ccc(N2CCN(c3ccccc3)CC2)nc1,i,nt,i,i,nt
CNC(=O)c1c(NC(=O)c2ccc(S(=O)(=O)N3CCCCC3C)cc2)sc2c1CCN(C)C2 (stereo unspecified),i,nt,i,50,nt
